Results: ChEMBL document CHEMBL1142153, “Pharmacokinetics and disposition of CS-023 (RO4908463), a novel parenteral carbapenem, in animals” (Antimicrob Agents Chemother, 2007)

Assays:
[1] = Protein binding in dog serum at 20 ug/ml; format: ADME, cell-free, Canis lupus familiaris; details: read-out: PPB
Procedure, shortened: (§1)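 Serum was spiked with CS-023 in water to a final 20 or 100 µg/ml and incubated for 5 min at 37°C. It was then ultrafiltered by centrifugation at 2,000 x g for 10 min at room temperature. Drug in serum before filtration (Ct) and in the filtrate (Cf) was measured by HPLC-UV. Bound % = (Ct − Cf)/Ct × 100; n=4.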

[2] = Clearance in rat at 25 mg/kg, iv; format: ADME, organism-based; set-up: dose 25 mg/kg, route intravenous; details: in vivo
Procedure, shortened: (§2)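 Rats received CS-023 in saline by tail-vein bolus at 10, 25 or 50 mg/kg; jugular blood was drawn serially. Plasma mixed with an equal volume of 500 mM MOPS pH 6.0 containing internal standard, then HPLC with UV at 304 nm (linear 1–500 µg/ml). Log-linear terminal kel gave t1/2; AUC by trapezoidal rule + Clast/kel; CL = dose/AUC0-inf. n=3.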

[3] = Volume of distribution at steady state in rat at 50 mg/kg, iv; format: ADME, organism-based; set-up: dose 50 mg/kg, route intravenous; details: in vivo, read-out: Vss
Procedure, shortened: (§3)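 Rats dosed once by tail-vein bolus of CS-023 in saline; blood drawn serially from the jugular vein and plasma separated at 4°C. Plasma mixed 1:1 with 500 mM MOPS pH 6.0 containing p-acetamidophenol internal standard and assayed by HPLC with UV at 304 nm (linear 1 to 500 µg/ml). Vss = CL (dose/AUC0-∞) × mean residence time.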

[4] = Volume of distribution at steady state in dog at 5 mg/kg, iv; format: ADME, organism-based, Canis lupus familiaris; set-up: dose 5 mg/kg, route intravenous; details: in vivo, read-out: Vss
Procedure, shortened: (§4)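 Single i.v. bolus of CS-023 in saline into the foreleg saphenous vein of dogs at 5, 10 or 25 mg/kg; serial blood from the same vein. Plasma separated at 4°C, mixed 1:1 with 500 mM MOPS pH 6.0 containing internal standard, and analysed by two-column HPLC with UV at 304 nm; linear 1–500 µg/ml. kel from log-linear terminal slope, t1/2 = 0.693/kel; AUC by trapezoids plus Clast/kel; CL = dose/AUC; Vss = CL × MRT. n=3.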

[5] = AUC (0-inf) in rat at 25 mg/kg, iv; format: ADME, organism-based; set-up: time infinity, dose 25 mg/kg, route intravenous; details: plasma; procedure, shortened: as §2
[6] = Clearance in rat at 10 mg/kg, iv; format: ADME, organism-based; set-up: dose 10 mg/kg, route intravenous; details: in vivo; procedure, shortened: as §2
[7] = Volume of distribution at steady state in dog at 25 mg/kg, iv; format: ADME, organism-based, Canis lupus familiaris; set-up: dose 25 mg/kg, route intravenous; details: in vivo, read-out: Vss; procedure, shortened: as §4
[8] = Clearance in rat at 50 mg/kg, iv; format: ADME, organism-based; set-up: dose 50 mg/kg, route intravenous; details: in vivo; procedure, shortened: as §2
[9] = Half life in dog at 5 mg/kg, iv; format: ADME, organism-based, Canis lupus familiaris; set-up: dose 5 mg/kg, route intravenous; details: in vivo; procedure, shortened: as §4
[10] = Clearance in dog at 10 mg/kg, iv; format: ADME, organism-based, Canis lupus familiaris; set-up: dose 10 mg/kg, route intravenous; details: in vivo; procedure, shortened: as §4
Rattus norvegicus [11] = assay: Urinary excretion in rat assessed as radioactivity at 10 mg/kg, iv after 24 h; format: ADME, organism-based, Urine; set-up: dose 10 mg/kg, route intravenous; details: in vivo
Procedure, shortened: (§5)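 Rats were dosed i.v. via the tail vein with [14C]CS-023 at 10 mg/kg (4.58 MBq/kg) in saline, then kept in individual metabolic cages for separate urine and feces collection over 7 days. Samples up to 24 h were collected at around 4°C into 0.5 M MOPS pH 6.0, and feces were homogenized. Radioactivity was measured by liquid scintillation counting. Parent drug and metabolite were apportioned by silica TLC (3% NaCl:acetonitrile 2:1) with imaging-plate analysis. n=4.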

[12] = Volume of distribution at steady state in rat at 25 mg/kg, iv; format: ADME, organism-based; set-up: dose 25 mg/kg, route intravenous; details: in vivo, read-out: Vss; procedure, shortened: as §3
[13] = AUC (0-inf) in dog at 5 mg/kg, iv; format: ADME, organism-based, Canis lupus familiaris; set-up: time infinity, dose 5 mg/kg, route intravenous; details: plasma; procedure, shortened: as §4
Macaca fascicularis [14] = assay: Half life in monkey at 5 mg/kg, iv; details: cynomolgus monkey, in vivo
[15] = AUC (0-inf) in dog at 25 mg/kg, iv; format: ADME, organism-based, Canis lupus familiaris; set-up: time infinity, dose 25 mg/kg, route intravenous; details: plasma; procedure, shortened: as §4
[16] = Clearance in dog at 25 mg/kg, iv; format: ADME, organism-based, Canis lupus familiaris; set-up: dose 25 mg/kg, route intravenous; details: in vivo; procedure, shortened: as §4
Macaca fascicularis [17] = assay: Half life in monkey at 10 mg/kg, iv; details: cynomolgus monkey, in vivo
[18] = Half life in rat at 25 mg/kg, iv; format: ADME, organism-based; set-up: dose 25 mg/kg, route intravenous; details: in vivo; procedure, shortened: as §2
[19] = Protein binding in rat serum at 20 ug/ml; format: ADME, cell-free; details: read-out: PPB (converted); procedure, shortened: as §1
Macaca fascicularis [20] = assay: Clearance in monkey at 10 mg/kg, iv; details: cynomolgus monkey, in vivo
Macaca fascicularis [21] = assay: Clearance in monkey at 5 mg/kg, iv; details: cynomolgus monkey, in vivo
[22] = AUC (0-inf) in dog at 10 mg/kg, iv; format: ADME, organism-based, Canis lupus familiaris; set-up: dose 10 mg/kg, route intravenous, time infinity; details: plasma; procedure, shortened: as §4
[23] = Clearance in dog at 5 mg/kg, iv; format: ADME, organism-based, Canis lupus familiaris; set-up: dose 5 mg/kg, route intravenous; details: in vivo; procedure, shortened: as §4
Macaca fascicularis [24] = species on record: Macaca fascicularis; assay: Protein binding in monkey serum at 100 ug/ml; details: cynomolgus monkey, read-out: PPB (converted)
[25] = AUC (0-inf) in rat at 10 mg/kg, iv; format: ADME, organism-based; set-up: dose 10 mg/kg, route intravenous, time infinity; details: plasma; procedure, shortened: as §2
[26] = Protein binding in rat serum at 100 ug/ml; format: ADME, cell-free; details: read-out: PPB (converted); procedure, shortened: as §1
Rattus norvegicus [27] = assay: Fecal excretion in rat assessed as radioactivity at 10 mg/kg, iv after 24 h; format: ADME, organism-based; set-up: dose 10 mg/kg, route intravenous; details: in vivo; procedure, shortened: as §5
Macaca fascicularis [28] = species on record: Macaca fascicularis; assay: Protein binding in monkey serum at 20 ug/ml; details: cynomolgus monkey, read-out: PPB (converted)
[29] = Volume of distribution at steady state in rat at 10 mg/kg, iv; format: ADME, organism-based; set-up: dose 10 mg/kg, route intravenous; details: in vivo, read-out: Vss; procedure, shortened: as §3
Macaca fascicularis [30] = assay: AUC (0-inf) in monkey at 25 mg/kg, iv; details: cynomolgus monkey, plasma
[31] = Volume of distribution at steady state in dog at 10 mg/kg, iv; format: ADME, organism-based, Canis lupus familiaris; set-up: dose 10 mg/kg, route intravenous; details: in vivo, read-out: Vss; procedure, shortened: as §4
Macaca fascicularis [32] = assay: Clearance in monkey at 25 mg/kg, iv; details: cynomolgus monkey, in vivo
[33] = Half life in dog at 25 mg/kg, iv; format: ADME, organism-based, Canis lupus familiaris; set-up: dose 25 mg/kg, route intravenous; details: in vivo; procedure, shortened: as §4
[34] = Protein binding in dog serum at 100 ug/ml; format: ADME, cell-free, Canis lupus familiaris; details: read-out: PPB (converted); procedure, shortened: as §1
Macaca fascicularis [35] = assay: AUC (0-inf) in monkey at 10 mg/kg, iv; details: cynomolgus monkey, plasma
Macaca fascicularis [36] = assay: Volume of distribution at steady state in monkey at 10 mg/kg, iv; details: cynomolgus monkey, in vivo, read-out: Vss
Macaca fascicularis [37] = assay: AUC (0-inf) in monkey at 5 mg/kg, iv; details: cynomolgus monkey, plasma
Macaca fascicularis [38] = assay: Half life in monkey at 25 mg/kg, iv; details: cynomolgus monkey, in vivo
[39] = Half life in rat at 50 mg/kg, iv; format: ADME, organism-based; set-up: dose 50 mg/kg, route intravenous; details: in vivo; procedure, shortened: as §2
Macaca fascicularis [40] = assay: Volume of distribution at steady state in monkey at 5 mg/kg, iv; details: cynomolgus monkey, in vivo, read-out: Vss
[41] = AUC (0-inf) in rat at 50 mg/kg, iv; format: ADME, organism-based; set-up: time infinity, dose 50 mg/kg, route intravenous; details: plasma; procedure, shortened: as §2
Macaca fascicularis [42] = assay: Volume of distribution at steady state in monkey at 25 mg/kg, iv; details: cynomolgus monkey, in vivo, read-out: Vss
[43] = Half life in rat at 10 mg/kg, iv; format: ADME, organism-based; set-up: dose 10 mg/kg, route intravenous; details: in vivo; procedure, shortened: as §2
[44] = Half life in dog at 10 mg/kg, iv; format: ADME, organism-based, Canis lupus familiaris; set-up: dose 10 mg/kg, route intravenous; details: in vivo; procedure, shortened: as §4

Molecule C[C@@H](O)[C@H]1C(=O)N2C(C(=O)O)=C(S[C@H]3C[C@@H](C(=O)N4CC[C@H](NC(=O)CNC(=N)N)C4)N(C)C3)[C@H](C)[C@H]12 [TOMOPENEM] has a fraction unbound at 20 ug/ml [1] of 0.91, a clearance [2] of 15.1 mL/min/kg and a Vd [3] of 0.22 L/kg. For the same molecule, the Vd [4] was 0.269 L/kg, the AUC(0-inf) [5] was 28400 ng·h/mL and the clearance [6] was 16.9 mL/min/kg. The Vd [7] was 0.228 L/kg, the clearance [8] was 15.2 mL/min/kg and the half-life [9] was 45 min. It also gave a clearance [10] of 4.19 mL/min/kg, an Activity (Rattus norvegicus [11]) of 29.6% and a Vd [12] of 0.218 L/kg. The AUC(0-inf) [13] was 18800 ng·h/mL, the half-life (Macaca fascicularis [14]) was 79.2 min and the AUC(0-inf) [15] was 129000 ng·h/mL. It also gave a clearance [16] of 3.26 mL/min/kg, a half-life (Macaca fascicularis [17]) of 83.4 min and a half-life [18] of 11.4 min. For the same molecule, the fraction unbound at 20 ug/ml [19] was 0.95, the clearance (Macaca fascicularis [20]) was 1.62 mL/min/kg and the clearance (Macaca fascicularis [21]) was 1.76 mL/min/kg. For the same molecule, the AUC(0-inf) [22] was 39900 ng·h/mL, the clearance [23] was 4.44 mL/min/kg and the fraction unbound at 100 ug/ml (Macaca fascicularis [24]) was 0.849. The AUC(0-inf) [25] was 10200 ng·h/mL, the fraction unbound at 100 ug/ml [26] was 0.941 and the Activity (Rattus norvegicus [27]) was 3.1%. For the same molecule, the fraction unbound at 20 ug/ml (Macaca fascicularis [28]) was 0.844, the Vd [29] was 0.199 L/kg and the AUC(0-inf) (Macaca fascicularis [30]) was 244000 ng·h/mL. For the same molecule, the Vd [31] was 0.259 L/kg, the clearance (Macaca fascicularis [32]) was 1.73 mL/min/kg and the half-life [33] was 52.8 min. For the same molecule, the fraction unbound at 100 ug/ml [34] was 0.946, the AUC(0-inf) (Macaca fascicularis [35]) was 104000 ng·h/mL and the Vd (Macaca fascicularis [36]) was 0.172 L/kg. It also gave an AUC(0-inf) (Macaca fascicularis [37]) of 48600 ng·h/mL, a half-life (Macaca fascicularis [38]) of 86.4 min and a half-life [39] of 12 min. The Vd (Macaca fascicularis [40]) was 0.176 L/kg, the AUC(0-inf) [41] was 55000 ng·h/mL and the Vd (Macaca fascicularis [42]) was 0.184 L/kg. For the same molecule, the half-life [43] was 9.6 min and the half-life [44] was 45 min.
